In ChEMBL document CHEMBL2390936, “Phosphonic analogues of glutamic acid as irreversible inhibitors of Staphylococcus aureus endoproteinase GluC: an efficient synthesis and inhibition of the human IgG degradation” (Bioorg Med Chem Lett, 2013):
Calls of active or inactive are those of the source. The calls are words filed in the database; no cut-off is given here.

Experiments:
[1] = molecular target: T1, Serine protease SplB (Staphylococcus aureus) (UniProt Q53781); experiment: Inhibition of Staphylococcus aureus SplB protease using Ac-Trp-Glu-Leu-Gln-ACC as substrate at 200 uM after 30 mins
T1 sequence (whole entry): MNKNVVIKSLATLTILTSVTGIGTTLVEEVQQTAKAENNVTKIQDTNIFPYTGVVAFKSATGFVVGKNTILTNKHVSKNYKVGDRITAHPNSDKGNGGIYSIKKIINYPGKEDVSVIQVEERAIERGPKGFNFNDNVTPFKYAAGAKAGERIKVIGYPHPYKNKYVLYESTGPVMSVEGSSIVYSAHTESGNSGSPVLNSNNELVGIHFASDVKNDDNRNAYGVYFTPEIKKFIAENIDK
Outline: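 SplB protease (100 nM, recombinant, expressed and purified in-house) in 0.1 M Tris–HCl, 0.01% Triton X-100, pH 7.6, 37 °C. Fluorogenic substrate Ac-Trp-Glu-Leu-Gln-ACC (Ex 355/Em 460 nm). Enzyme added last to substrate plus inhibitor. Percentage inhibition read after 30 min of kinetic measurement with inhibitor at 200 µM.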

Glutamyl endopeptidase = Glutamyl endopeptidase (Staphylococcus aureus, UniProt P0C1U8); experiment: Inhibition of Staphylococcus aureus endoproteinase GluC using Ac-Phe-Leu-Glu-ACC as substrate after 30 mins
Chain of Glutamyl endopeptidase (P0C1U8 whole entry): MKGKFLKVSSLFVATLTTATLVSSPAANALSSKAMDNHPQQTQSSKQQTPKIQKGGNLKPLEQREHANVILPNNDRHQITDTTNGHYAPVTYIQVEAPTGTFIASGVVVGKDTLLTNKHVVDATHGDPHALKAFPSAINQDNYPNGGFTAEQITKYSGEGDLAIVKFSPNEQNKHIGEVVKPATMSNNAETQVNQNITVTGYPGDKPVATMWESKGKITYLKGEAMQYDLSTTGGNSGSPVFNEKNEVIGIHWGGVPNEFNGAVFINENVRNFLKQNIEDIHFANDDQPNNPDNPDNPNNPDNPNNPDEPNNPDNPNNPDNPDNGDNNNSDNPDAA
Outline: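 V8 protease (75 nM, commercial) in 0.1 M Tris–HCl, 0.05% Tween 20, pH 7.8, 37 °C. Fluorogenic substrate Ac-Phe-Leu-Glu-ACC (Ex 355/Em 460 nm). Enzyme added to substrate plus inhibitor, with [E]0 below [I]0. Observed inhibition rate constants taken from progress curves, giving k2/Ki and Ki.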

Staphylococcus aureus = experiment: Antibacterial activity against Staphylococcus aureus ATCC […] after 4 to 24 hrs; format: functional, organism-based
[2] = molecular target: Glutamyl endopeptidase (Staphylococcus aureus) (UniProt P0C1U8); experiment: Inhibition of Staphylococcus aureus endoproteinase GluC-mediated human IgG degradation at 100 uM preincubated 1 hr prior to human IgG degradation addition measured after 24 hrs
Chain of Glutamyl endopeptidase (Staphylococcus aureus) (P0C1U8 whole entry, the tested form may be a part): as the sequence (P0C1U8 whole entry) above
Outline: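 V8 protease (final 1 µM) pre-incubated 1 h at 37 °C with inhibitor (final 100 µM). Human IgG (final 160 µg/ml) then added and incubated 24 h at 37 °C. DMSO-only control. Fragments separated by gel and visualised by silver staining.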

[3] = molecular target: Glutamyl endopeptidase (Staphylococcus aureus) (UniProt P0C1U8); experiment: Inhibition of Staphylococcus aureus endoproteinase GluC using Ac-Phe-Leu-Glu-ACC as substrate at 200 uM after 30 mins
Outline: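 V8 protease (75 nM) in 0.1 M Tris–HCl, 0.05% Tween 20, pH 7.8, 37 °C, with fluorogenic Ac-Phe-Leu-Glu-ACC (Ex 355/Em 460 nm). Enzyme added last to substrate plus inhibitor. Percentage inhibition recorded after 30 min of kinetic measurement at 200 µM inhibitor.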

Molecule	inhibition [1] [%]	Ki (Glutamyl endopeptidase) [µM]	inhibition [3] [%]	also measured
CC(C)C[C@H](NC(=O)OC(C)(C)C)C(=O)NC(CCC(=O)O)P(=O)(Oc1ccccc1)Oc1ccccc1 (mixture of isomers)	0	7.8	–	–
CC(C)[C@H](NC(=O)OC(C)(C)C)C(=O)NC(CCC(=O)O)P(=O)(Oc1ccccc1)Oc1ccccc1 (mixture of isomers)	0	23.3	–	–
CC(C)C[C@H](NC(=O)[C@H](Cc1ccccc1)NC(=O)OC(C)(C)C)C(=O)NC(CCC(=O)O)P(=O)(Oc1ccccc1)Oc1ccccc1 (mixture of isomers)	0	6.2	–	inhibition (Staphylococcus aureus): inactive; inhibition [2]: Active
CC(C)C[C@H](NC(=O)[C@H](CCC(=O)O)NC(=O)OC(C)(C)C)C(=O)NC(CCC(=O)O)P(=O)(Oc1ccccc1)Oc1ccccc1 (mixture of isomers)	0	9.5	–	–
C[C@H](NC(=O)[C@H](Cc1ccccc1)NC(=O)OC(C)(C)C)C(=O)NC(CCC(=O)O)P(=O)(Oc1ccccc1)Oc1ccccc1 (mixture of isomers)	0	9.4	–	–
C[C@H](NC(=O)[C@H](CCC(=O)O)NC(=O)OC(C)(C)C)C(=O)NC(CCC(=O)O)P(=O)(Oc1ccccc1)Oc1ccccc1 (mixture of isomers)	0	12.9	–	–
CC(C)[C@H](NC(=O)[C@H](Cc1ccccc1)NC(=O)OC(C)(C)C)C(=O)NC(CCC(=O)O)P(=O)(Oc1ccccc1)Oc1ccccc1 (mixture of isomers)	0	8.15	–	–
CC(C)[C@H](NC(=O)[C@H](CCC(=O)O)NC(=O)OC(C)(C)C)C(=O)NC(CCC(=O)O)P(=O)(Oc1ccccc1)Oc1ccccc1 (mixture of isomers)	0	9.95	–	–
CC(C)C[C@H](NC(=O)[C@H](CC(=O)O)NC(=O)OC(C)(C)C)C(=O)NC(CCC(=O)O)P(=O)(Oc1ccccc1)Oc1ccccc1 (mixture of isomers)	0	–	41	–
CC(C)C[C@H](NC(=O)[C@H](CCC(=O)O)NC(=O)OC(C)(C)C)C(=O)NC(CCC(N)=O)P(=O)(Oc1ccccc1)Oc1ccccc1 (mixture of isomers)	–	–	0	–
CC(C)[C@H](NC(=O)[C@H](CC(=O)O)NC(=O)OC(C)(C)C)C(=O)NC(CCC(=O)O)P(=O)(Oc1ccccc1)Oc1ccccc1 (mixture of isomers)	0	–	50	–
C[C@H](NC(=O)OC(C)(C)C)C(=O)NC(CCC(=O)O)P(=O)(Oc1ccccc1)Oc1ccccc1 (mixture of isomers)	0	–	39	–
C[C@H](NC(=O)[C@H](CC(=O)O)NC(=O)OC(C)(C)C)C(=O)NC(CCC(=O)O)P(=O)(Oc1ccccc1)Oc1ccccc1 (mixture of isomers)	0	–	26	–
O=C(O)CCC(NC(=O)OCc1ccccc1)P(=O)(Oc1ccccc1)Oc1ccccc1 (racemic)	0	8.1	–	–
CC(=O)NC(CCC(=O)O)P(=O)(Oc1ccccc1)Oc1ccccc1 (racemic)	0	11.1	–	–
GENTAMICIN	–	–	–	MIC (Staphylococcus aureus): 2 µg/mL
